The source of these data is the RNAGym collection of RNA variant scans (doi:10.1126/science.aae0568).

This sample holds only a part of the variants without activity.

Sequences and labels used below:
B1: tRNA (parent)
chain: GUUCCGUUGGCGUAAUGGUAACGCGUCUCCCUCCUAAGGAGAAGACUGCGGGUUCGAGUCCCGUACGGAACG

This data set covers variants of B1. Kind of data set: yeast fitness relative to wild type (ratio to wild type); higher = fitter; tRNA-Arg(CCU), competitive growth, 37 C, YPD. The procedure, abridged: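 The tRNA-Arg(CCU) gene variants were made by chemical synthesis with a 3% per-site mutation rate at 69 sites and inserted at the native genomic locus of Saccharomyces cerevisiae. After pooling, the strains were competed in YPD at 37°C for 24 hours in six parallel replicates. Gene amplicons from the start population and each end population were read by 100-nucleotide paired-end sequencing, and Darwinian fitness relative to wild type was taken from genotype frequency changes. Genotypes needed ≥ 100 starting reads, and estimates < 0.5 were set to 0.5.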
Consider GUUCCGUUGGCGUAAUGGUAACGCGUCUCCCUCCUAAGGAGAAGACUGCGAGUUCGAGACCCGUACGGAACG [G51A U59A], for which the yeast fitness came out at 0.696.
To GUUCCGUUGGCGUAAUGGUAACGCGUCUCCCUCCUAAGGAGAAGACUGCGCGUUUGAGUCCCGUACGGAACG [G51C C55U] belongs ≤ 0.5.
As for GUUCCGUUGGCGUAAUGGUAACGCGUCUCCCUCCUAAGGAGAAGACUGCGACUUCGAGUCUCGUACGGAACG [G51A G52C C61U], the yeast fitness stood at 0.536.
Next, GUUCCGUUGGCGUAAUGGUAACGCGUCUCCCUCCUAAGGAGAAGACUGCGCGUCCGAGUCCCGUAUGGAACG [G51C U54C C66U]: ≤ 0.5; GUUCCGUUGGCGUAAUGGUAACGCGUCUCCCUCCUAAGGAGAAGACUGCGCGUUCGAGCCCCGUACGGAACG [G51C U59C]: 0.523; GUUCCGUUGGCGUAAUGGUAACGCGUCUCCCUCCUAAGGAGAAGACUGCGGAUUCGUGUCGCGUACGGAACG [G52A A57U C61G]: ≤ 0.5.
To GUUCCGUUGGCGUAAUGGUAACGCGUCUCCCUCCUAAGGAGAAGACUGCGGAUUCGGAUCCCGUACGGAUCG [G52A A57G G58A A70U] belongs ≤ 0.5; to GUUCCGUUGGCGUAAUGGUAACGCGUCUCCCUCCUAAGGAGAAGACUGCGCGUUGGAGUCCAGUACGGAACG [G51C C55G C62A], ≤ 0.5.
As for GUUCCGUUGGCGUAAUGGUAACGCGUCUCCCUCCUAAGGAGAAGACUGCGUGAUCGAGUCCCGUACGGAACG [G51U U53A], the yeast fitness amounted to 0.657.
On to GUUCCGUUGGCGUAAUGGUAACGCGUCUCCCUCCUAAGGAGAAGACUGCGAGUUCGAGUCCCGUAUGGAACG [G51A C66U], for which the yeast fitness was found to be 0.82.
Next, GUUCCGUUGGCGUAAUGGUAACGCGUCUCCCUCCUAAGGAGAAGACUGCGAGUUCGAGUCCCGUAAGGAACG [G51A C66A]: 0.555; GUUCCGUUGGCGUAAUGGUAACGCGUCUCCCUCCUAAGGAGAAGACUGCGGAUUCGCGUCCCGUACGGAACG [G52A A57C]: 0.789; GUUCCGUUGGCGUAAUGGUAACGCGUCUCCCUCCUAAGGAGAAGACUGCGGAUUCGUGUCCCGUACGGAACG [G52A A57U]: 0.516.
On to GUUCCGUUGGCGUAAUGGUAACGCGUCUCCCUCCUAAGGAGAAGACUGCGCGUUCGAGUCCCGUACGGAUCG [G51C A70U], for which the yeast fitness is 0.662.
Next, GUUCCGUUGGCGUAAUGGUAACGCGUCUCCCUCCUAAGGAGAAGACUGCGAGUUUGAGUCCCGUUCGGAACG [G51A C55U A65U]: ≤ 0.5; GUUCCGUUGGCGUAAUGGUAACGCGUCUCCCUCCUAAGGAGAAGACUGCGAGAUCGAGUCCCGUACGGCACG [G51A U53A A69C]: ≤ 0.5; GUUCCGUUGGCGUAAUGGUAACGCGUCUCCCUCCUAAGGAGAAGACUGCGCGUUCGAAUCCCGUACGGAACG [G51C G58A]: 0.789.
Next, GUUCCGUUGGCGUAAUGGUAACGCGUCUCCCUCCUAAGGAGAAGACUGCGAGUUGGAGUCCCGUACGCAACG [G51A C55G G68C]: ≤ 0.5; GUUCCGUUGGCGUAAUGGUAACGCGUCUCCCUCCUAAGGAGAAGACUGCGAGUUCGAGUCCUGUACGGAACG [G51A C62U]: 0.763; GUUCCGUUGGCGUAAUGGUAACGCGUCUCCCUCCUAAGGAGAAGACUGCGAGUUCGAGUCCGGUACGGAACG [G51A C62G]: 0.621.
For the variant GUUCCGUUGGCGUAAUGGUAACGCGUCUCCCUCCUAAGGAGAAGACUGCGAGUUCGAGUCCAGUACGGAACG [G51A C62A], the yeast fitness was found to be 0.561.
For GUUCCGUUGGCGUAAUGGUAACGCGUCUCCCUCCUAAGGAGAAGACUGCGAAUUCGAGUCCCGUACGGAACG [G51A G52A], the yeast fitness turned out to be 0.571.
With GUUCCGUUGGCGUAAUGGUAACGCGUCUCCCUCCUAAGGAGAAGACUGCGAGUUCGAGUCCCGUACUGAACG [G51A G67U], the yeast fitness amounted to 0.709.
To GUUCCGUUGGCGUAAUGGUAACGCGUCUCCCUCCUAAGGAGAAGACUGCGAGUUCGAGUCCCGUACCGAACG [G51A G67C] belongs 0.857; to GUUCCGUUGGCGUAAUGGUAACGCGUCUCCCUCCUAAGGAGAAGACUGCGAGUUCGAGUCCCGUACAGAACG [G51A G67A], 0.872.
To GUUCCGUUGGCGUAAUGGUAACGCGUCUCCCUCCUAAGGAGAAGACUGCGAGUUCGAGACCCGUACCGAACG [G51A U59A G67C] belongs ≤ 0.5.
Next, GUUCCGUUGGCGUAAUGGUAACGCGUCUCCCUCCUAAGGAGAAGACUGCGCGUUCGAGUCCCGUUCGGAACG [G51C A65U]: 0.597; GUUCCGUUGGCGUAAUGGUAACGCGUCUCCCUCCUAAGGAGAAGACUGCGCGUUCGAGUCCCGUCCGGAACG [G51C A65C]: 0.71; GUUCCGUUGGCGUAAUGGUAACGCGUCUCCCUCCUAAGGAGAAGACUGCGGAUUCGAGUCCCGUACGGAACG [G52A]: 0.696.
Take GUUCCGUUGGCGUAAUGGUAACGCGUCUCCCUCCUAAGGAGAAGACUGCGCGUUCGAGUCCGGUACGAAACG [G51C C62G G68A]: the yeast fitness amounted to 0.715.
On to GUUCCGUUGGCGUAAUGGUAACGCGUCUCCCUCCUAAGGAGAAGACUGCGCGUUCGAGUCGCGUACGGAACG [G51C C61G], for which the yeast fitness was 1.04.
For GUUCCGUUGGCGUAAUGGUAACGCGUCUCCCUCCUAAGGAGAAGACUGCGAGUUCGAGUCCCCUACGGAACG [G51A G63C], the yeast fitness was 0.693.
Take GUUCCGUUGGCGUAAUGGUAACGCGUCUCCCUCCUAAGGAGAAGACUGCGAGUUCGAGUCCCAUACGGAACG [G51A G63A]: the yeast fitness was 0.739.
Next, GUUCCGUUGGCGUAAUGGUAACGCGUCUCCCUCCUAAGGAGAAGACUGCGCGUUCGAGUCCCGUAAGGAACG [G51C C66A]: ≤ 0.5; GUUCCGUUGGCGUAAUGGUAACGCGUCUCCCUCCUAAGGAGAAGACUGCGCGUUCGAGUCCCGUAUGGAACG [G51C C66U]: 0.565.
To GUUCCGUUGGCGUAAUGGUAACGCGUCUCCCUCCUAAGGAGAAGACUGCGCGUUCAAGUCCGGUAAGGAGCG [G51C G56A C62G C66A A70G] belongs ≤ 0.5; to GUUCCGUUGGCGUAAUGGUAACGCGUCUCCCUCCUAAGGAGAAGACUGCGAGUUUGAGUCCCGUACGGAACG [G51A C55U], 0.633.
To GUUCCGUUGGCGUAAUGGUAACGCGUCUCCCUCCUAAGGAGAAGACUGCGCGUUCGGGUCUCGUCCGGAACG [G51C A57G C61U A65C] belongs ≤ 0.5.
